Measured values collected from several papers.
Protocols differ between the studies behind these lines.
Target: Dual specificity mitogen-activated protein kinase kinase 2 (MAP2K2, Homo sapiens, UniProt P36507)

Cn1c2c(Cl)c(Cl)ccc2c2cc[nH]c(=O)c21  ΔTm (thermal stability; DSF; 10 µM): -0.5 °C
N#CC(=C(N)Sc1ccc(N)cc1)c1ccccc1C(F)(F)F  remaining signal (cell-free assay; 0.5 µM): 94.5%
Cn1c2c(Cl)c(Cl)ccc2c2cc(N)[nH]c(=O)c21  ΔTm (thermal stability; DSF; 10 µM): -0.1 °C
Cc1ccc(C(=O)Nc2ccc(CN3CCN(C)CC3)c(C(F)(F)F)c2)cc1C#Cc1cnc2cccnn12  remaining activity (enzyme activity; inhibitor; 23.5 nM): 97%
CS(=O)(=O)Nc1cccc(-c2csc(NC(=O)CSc3nc4nccnc4c(=O)n3CCc3ccccc3)n2)c1  inhibition (enzyme activity; inhibitor; 10 µM): -1%
Cn1c2c(c3ccc(Cl)c(Cl)c31)C(C#N)C1(CCOCC1)NC2=O (stereo not shown)  ΔTm (thermal stability; DSF; 10 µM): -0.4 °C
CCc1ccccc1C(=O)Nc1n[nH]c2c(C)c(F)c(C3C(C#N)=C(C)N(C)C(C)=C3C#N)cc12  remaining binding (cell-free assay; competition with immobilised ligand; 1 µM): 100%
Cn1c2c(c3ccccc31)C(C#N)C(C)(C)NC2=O (stereo not shown)  ΔTm (thermal stability; DSF; 10 µM): -0.1 °C
FC(F)(F)Oc1cccc(-c2cnc3ccc(-c4ccncc4)nn23)c1  activity vs control (enzyme activity; inhibitor; radiometric; 5 µM): 94%
Cn1c2c(c3ccc(Cl)c(Cl)c31)C(C#N)C1(CCCC1)NC2=O (stereo not shown)  ΔTm (thermal stability; DSF; 10 µM): -0.4 °C
CCN(CC)CCNC(=O)c1c(C)[nH]c(/C=C2\C(=O)Nc3ccc(F)cc32)c1C  remaining signal (cell-free assay; 0.5 µM): 25.4%
CC1(C)NC(=O)c2[nH]c3c(Cl)c(Cl)ccc3c2C1C#N (stereo not shown)  ΔTm (thermal stability; DSF; 10 µM): -0.4 °C
CC(C)(C)c1nc(-c2cccc(NS(=O)(=O)c3c(F)cccc3F)c2F)c(-c2ccnc(N)n2)s1  remaining activity (enzyme activity; inhibitor; radiometric; 1 µM): 91%
COc1cc(-c2cc(-c3ccc(N4CCNCC4)cc3)cnc2C)cc(OC)c1OC  inhibition (enzyme activity; inhibitor; 1 µM): 8%
COc1cc(/C=C/C(=O)CC(=O)/C=C/c2ccc(O)c(OC)c2)ccc1O  activity vs control (enzyme activity; inhibitor; 1 µM): 91%
COc1cc2ncnc(Nc3ccc(Oc4ccccc4)cc3C)c2cc1OC  inhibition (enzyme activity; inhibitor; 1 µM): 41%
O=S(=O)(NC1CCC(c2cc(F)ccc2F)(S(=O)(=O)c2ccc(Cl)cc2)CC1)C(F)(F)F (stereo not shown)  remaining binding (cell-free assay; competition with immobilised ligand; 1 µM): 100%
CCOc1cc(-c2nncn2C)ccc1Nc1ncc2cc(C)nc(NCC(C)(C)C)c2n1  inhibition (enzyme activity; inhibitor; FRET; 1 µM): 18%
CNC(=O)c1ccc(Nc2ncc(C(F)(F)F)c(NCc3nccnc3N(C)S(C)(=O)=O)n2)cc1  remaining binding (cell-free assay; competition with immobilised ligand; 0.1 µM): 100%
COc1cc(Cl)c(C(=O)N[C@@H](CN[C@H]2CC[C@@H](N)CC2)Cc2ccc(C#N)cc2)cc1-c1ccc(CN[C@H](C)c2ccc(C)cc2)o1  remaining activity (enzyme activity; inhibitor; 1 µM): 115%
Cn1c(=O)n(-c2ccc(C(C)(C)C#N)cc2)c2c3cc(-c4cnc5ccccc5c4)ccc3ncc21  remaining activity (enzyme activity; inhibitor; 10 µM): 86%
C[C@H](NC(=O)c1cnc2n1[C@](C)(Cc1ccc(C#N)cc1)C(=O)N2c1cc(Cl)c(F)c(Cl)c1)C(=O)NC1(c2ccccn2)CC1  remaining binding (cell-free assay; competition with immobilised ligand; 1 µM): 90%
N#CC1c2c([nH]c3c(Cl)c(Cl)ccc23)C(=O)NC12CCCCC2 (racemic)  ΔTm (thermal stability; DSF; 10 µM): -0.8 °C
CCCOc1ccc([C@H]2[C@H](C(=O)O)[C@@H](c3ccc4c(c3)OCO4)CN2CC(=O)Nc2c(CC)cccc2CC)cc1  remaining binding (cell-free assay; competition with immobilised ligand; 1 µM): 62%
O=C1NC(=O)c2cc(Nc3ccc(F)cc3)c(Nc3ccc(F)cc3)cc21  remaining signal (cell-free assay; 0.5 µM): 89.5%
Nc1c(C(=O)NCc2ccc(C(=O)NCCCC3CCCCC3)cc2)cnn1-c1ccccc1  remaining binding (cell-free assay; competition with immobilised ligand; 0.1 µM): 100%
COc1cc(Nc2cnc(C#N)c(O[C@H](C)CN(C)C)n2)ncc1-c1cnn(C)c1  remaining activity (enzyme activity; inhibitor; radiometric; 10 µM): 57%
CN1CCN(c2cnc3c(C4CCN(C(=O)c5ccc(OC(F)(F)F)cc5N)CC4)ncnc3c2)CC1  remaining binding (cell-free assay; competition with immobilised ligand; 1 µM): 100%
FC(F)c1nc2ccccc2n1-c1nc(N2CCOCC2)nc(N2CCOCC2)n1  remaining activity (enzyme activity; inhibitor; 10 µM): 95%
CN(C(=O)c1ccccc1)c1cc(N(C)c2ccc3c(c2)CCc2ccc(C(=O)NCCN4CCOCC4)cc2C3=O)ccc1F  remaining binding (cell-free assay; competition with immobilised ligand; 1 µM): 100%
O=C(Nc1cnn(-c2csc(C(=O)NC3COC3)c2)c1)Nc1c(F)cccc1Cl  remaining activity (enzyme activity; inhibitor; 5 µM): 90.6%
